Results reported in ChEMBL document CHEMBL5303300, “EUbOPEN Chemogenomics Library - Multiplex” (2023).
Values joined by “and” are separate entries in the source; they are usually repeats but may differ in a detail not shown here. Equal entries are not always repeated.

Test system: Fibroblast
Assay: Multiplex assay against human fibroblast
Format: toxicity, cell-based
Settings: number of replicates 2
Outline: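 Values for tubulin, mitochondrial-mass and membrane-permeability phenotypes are per cents of cells with healthy nuclei. These cells were identified by CellPathfinder machine-learning gating of live cells that had been stained at seeding with Hoechst33342, BioTracker Green Microtubule Cytoskeleton Dye, MitoTracker Red and Annexin V Alexa Fluor 680 and imaged on a CQ1 microscope at 37°C and 5% CO2 after compound addition. The gating first set Hoechst high-intensity objects apart from normal cells, then split normal cells into healthy, pyknosed or fragmented nuclei, and pyknosed cells into mitotic or apoptotic.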

[1] = 12 h, 1 µM, compound concentration 1 uM
[2] = 12 h, 10 µM, compound concentration 10 uM
[3] = 24 h, 1 µM, compound concentration 1 uM
[4] = 24 h, 10 µM, compound concentration 10 uM
[5] = 48 h, 1 µM, compound concentration 1 uM
[6] = 48 h, 10 µM, compound concentration 10 uM

Compound: CS(=O)(=O)c1ccc(C(=O)Nc2cc(F)cc(COc3cc(F)c(Br)cc3CN3CC[C@H](O)C3)c2)c(Cl)c1.O=CO
- Population Apoptotic (%) [1]: 46% and 47%
- Population Fragmented Nuclei (%) [1]: 17%
- Population Healthy Nuclei (%) [1]: 64% and 60%
- Population Hoechst High Intensity Objects (%) [1]: 0%
- Population Normal (%) [1]: 99%
- Population Pyknosed Nuclei (%) [1]: 18% and 26%
- Total Cell Count [1]: 269 and 200
- Population Apoptotic (%) [2]: 67% and 54%
- Population Fragmented Nuclei (%) [2]: 20% and 17%
- Population Hoechst High Intensity Objects (%) [2]: 0%
- Population Normal (%) [2]: 100%
- Population Pyknosed Nuclei (%) [2]: 49% and 35%
- Total Cell Count [2]: 234
- Population Apoptotic (%) [3]: 56% and 57%
- Population Fragmented Nuclei (%) [3]: 20% and 17%
- Population Healthy Nuclei (%) [3]: 65% and 63%
- Population Hoechst High Intensity Objects (%) [3]: 0%
- Population Normal (%) [3]: 100%
- Population Pyknosed Nuclei (%) [3]: 19%
- Total Cell Count [3]: 284 and 204
- Population Apoptotic (%) [4]: 88% and 75%
- Population Fragmented Nuclei (%) [4]: 11%
- Population Healthy Nuclei (%) [4]: 42% and 51%
- Population Hoechst High Intensity Objects (%) [4]: 0%
- Population Normal (%) [4]: 99% and 100%
- Population Pyknosed Nuclei (%) [4]: 44% and 36%
- Total Cell Count [4]: 134 and 230
- Population Apoptotic (%) [5]: 74% and 71%
- Population Fragmented Nuclei (%) [5]: 25%
- Population Healthy Nuclei (%) [5]: 66% and 65%
- Population Hoechst High Intensity Objects (%) [5]: 0%
- Population Normal (%) [5]: 100%
- Population Pyknosed Nuclei (%) [5]: 8%
- Total Cell Count [5]: 319 and 223
- Population Apoptotic (%) [6]: 93% and 90%
- Population Fragmented Nuclei (%) [6]: 18% and 10%
- Population Healthy Nuclei (%) [6]: 22% and 39%
- Population Hoechst High Intensity Objects (%) [6]: 0%
- Population Normal (%) [6]: 100% and 98%
- Population Pyknosed Nuclei (%) [6]: 58% and 50%
- Total Cell Count [6]: 102 and 177

Compound: CCOC(=O)Nc1cc(-c2ccc(C)c(NS(C)(=O)=O)c2)nn2c(C)nnc12
- Population Apoptotic (%) [2]: 56% and 50% and 58% and 35%
- Population Fragmented Nuclei (%) [2]: 24% [middle of 4 runs]
- Population Healthy Nuclei (%) [2]: 74% and 67% and 65% and 60%
- Population Hoechst High Intensity Objects (%) [2]: 0%
- Population Mitochondria Different-Phenotype (%) [2]: 4% and 3% and 1%
- Population Mitotic Cells (%) [2]: 43% and 50% and 41% and 64%
- Population Normal (%) [2]: 99% and 100%
- Population Pyknosed Nuclei (%) [2]: 13% and 8%
- Population Tubulin-Different-Phenotype (%) [2]: 52% and 63% and 54% and 62%
- Total Cell Count [2]: 238 and 256 and 323 and 254
- Population Apoptotic (%) [4]: 52% and 69% and 65% and 42%
- Population Fragmented Nuclei (%) [4]: 33% and 20% and 21% and 34%
- Population Healthy Nuclei (%) [4]: 58% and 68% and 66% and 56%
- Population Hoechst High Intensity Objects (%) [4]: 0%
- Population Membrane Permeable-Phenotype (%) [4]: 11% and 5% and 12%
- Population Mitochondria Different-Phenotype (%) [4]: 7% and 4% and 2%
- Population Mitotic Cells (%) [4]: 47% and 30% and 34% and 57%
- Population Normal (%) [4]: 100%
- Population Pyknosed Nuclei (%) [4]: 7% and 11% and 8%
- Population Tubulin-Different-Phenotype (%) [4]: 57% and 33% and 29% and 43%
- Total Cell Count [4]: 314 and 289 and 319 and 299
- Population Apoptotic (%) [6]: 80% and 97% and 72%
- Population Fragmented Nuclei (%) [6]: 16% and 27% and 31%
- Population Healthy Nuclei (%) [6]: 71% and 60% and 67% and 52%
- Population Hoechst High Intensity Objects (%) [6]: 0%
- Population Membrane Permeable-Phenotype (%) [6]: 10% [middle of 4 runs]
- Population Mitochondria Different-Phenotype (%) [6]: 1% and 9% and 3% and 8%
- Population Normal (%) [6]: 100%
- Population Pyknosed Nuclei (%) [6]: 12% and 16%
- Population Tubulin-Different-Phenotype (%) [6]: 24% and 48% and 26% and 34%
- Total Cell Count [6]: 248 and 265 and 292 and 250

Compound: CNc1ncc2cc(-c3ccc(-c4cccc(C)n4)cc3Cl)c(=O)n(C[C@H]3OC[C@H](N)CO3)c2n1
- Population Apoptotic (%) [1]: 43% and 42%
- Population Fragmented Nuclei (%) [1]: 9% and 17%
- Population Healthy Nuclei (%) [1]: 51% and 52%
- Population Hoechst High Intensity Objects (%) [1]: 0%
- Population Membrane Permeable-Phenotype (%) [1]: 10%
- Population Mitochondria Different-Phenotype (%) [1]: 0%
- Population Mitotic Cells (%) [1]: 56% and 57%
- Population Normal (%) [1]: 100%
- Population Pyknosed Nuclei (%) [1]: 39% and 30%
- Population Tubulin-Different-Phenotype (%) [1]: 21% and 18%
- Total Cell Count [1]: 176 and 246
- Population Apoptotic (%) [2]: 44% and 35%
- Population Fragmented Nuclei (%) [2]: 22% and 26%
- Population Healthy Nuclei (%) [2]: 26% and 28%
- Population Hoechst High Intensity Objects (%) [2]: 1% and 7%
- Population Membrane Permeable-Phenotype (%) [2]: 23% and 16%
- Population Mitochondria Different-Phenotype (%) [2]: 0%
- Population Mitotic Cells (%) [2]: 55% and 64%
- Population Normal (%) [2]: 98% and 92%
- Population Pyknosed Nuclei (%) [2]: 50% and 45%
- Population Tubulin-Different-Phenotype (%) [2]: 55% and 51%
- Total Cell Count [2]: 227 and 323
- Population Apoptotic (%) [3]: 41% and 67%
- Population Fragmented Nuclei (%) [3]: 14% and 21%
- Population Healthy Nuclei (%) [3]: 56%
- Population Hoechst High Intensity Objects (%) [3]: 0%
- Population Membrane Permeable-Phenotype (%) [3]: 25% and 13%
- Population Mitochondria Different-Phenotype (%) [3]: 0%
- Population Mitotic Cells (%) [3]: 58% and 32%
- Population Normal (%) [3]: 100% and 99%
- Population Pyknosed Nuclei (%) [3]: 28% and 21%
- Population Tubulin-Different-Phenotype (%) [3]: 29% and 15%
- Total Cell Count [3]: 179 and 248
- Population Apoptotic (%) [4]: 45% and 65%
- Population Fragmented Nuclei (%) [4]: 27% and 23%
- Population Healthy Nuclei (%) [4]: 34% and 36%
- Population Hoechst High Intensity Objects (%) [4]: 7% and 4%
- Population Membrane Permeable-Phenotype (%) [4]: 31% and 34%
- Population Mitochondria Different-Phenotype (%) [4]: 5% and 4%
- Population Mitotic Cells (%) [4]: 54% and 34%
- Population Normal (%) [4]: 92% and 95%
- Population Pyknosed Nuclei (%) [4]: 38% and 39%
- Population Tubulin-Different-Phenotype (%) [4]: 37% and 59%
- Total Cell Count [4]: 304 and 248
- Population Apoptotic (%) [5]: 61% and 86%
- Population Fragmented Nuclei (%) [5]: 22% and 24%
- Population Healthy Nuclei (%) [5]: 64% and 66%
- Population Hoechst High Intensity Objects (%) [5]: 0%
- Population Membrane Permeable-Phenotype (%) [5]: 36% and 19%
- Population Mitochondria Different-Phenotype (%) [5]: 0%
- Population Mitotic Cells (%) [5]: 38% and 13%
- Population Normal (%) [5]: 100%
- Population Pyknosed Nuclei (%) [5]: 12% and 9%
- Population Tubulin-Different-Phenotype (%) [5]: 39% and 19%
- Total Cell Count [5]: 171 and 237
- Population Apoptotic (%) [6]: 42% and 24%
- Population Fragmented Nuclei (%) [6]: 19% and 28%
- Population Healthy Nuclei (%) [6]: 57% and 51%
- Population Hoechst High Intensity Objects (%) [6]: 9% and 11%
- Population Membrane Permeable-Phenotype (%) [6]: 40% and 39%
- Population Mitochondria Different-Phenotype (%) [6]: 2% and 1%
- Population Mitotic Cells (%) [6]: 57% and 75%
- Population Normal (%) [6]: 90% and 88%
- Population Pyknosed Nuclei (%) [6]: 23% and 20%
- Population Tubulin-Different-Phenotype (%) [6]: 33% and 29%
- Total Cell Count [6]: 268 and 338
